Results gathered from unrelated publications.
Target: Mitogen-activated protein kinase 15 (MAPK15, Homo sapiens, UniProt Q8TD08)
Residues used in one study (Q8TD08 1-544): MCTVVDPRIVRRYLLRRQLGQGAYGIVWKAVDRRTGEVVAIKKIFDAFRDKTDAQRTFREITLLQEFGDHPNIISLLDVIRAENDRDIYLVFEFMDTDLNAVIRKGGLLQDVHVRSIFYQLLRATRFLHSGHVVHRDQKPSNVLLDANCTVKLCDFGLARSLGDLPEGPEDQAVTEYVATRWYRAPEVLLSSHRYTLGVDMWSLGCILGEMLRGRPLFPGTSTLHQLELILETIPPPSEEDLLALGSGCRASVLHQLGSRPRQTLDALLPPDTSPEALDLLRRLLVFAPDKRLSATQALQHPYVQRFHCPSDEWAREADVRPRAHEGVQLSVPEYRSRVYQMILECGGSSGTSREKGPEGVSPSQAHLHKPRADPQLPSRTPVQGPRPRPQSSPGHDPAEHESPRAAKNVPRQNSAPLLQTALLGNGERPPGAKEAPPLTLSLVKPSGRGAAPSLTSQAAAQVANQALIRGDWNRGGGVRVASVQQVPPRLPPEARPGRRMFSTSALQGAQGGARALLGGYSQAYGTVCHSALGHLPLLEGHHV

COc1cnc(Nc2cccc(S(N)(=O)=O)c2)nc1N1CCN(c2ccccc2)C(=O)C1 — remaining binding (binding, competition with immobilised ligand; 1 µM): 100%
Cc1cnc(Nc2ccc(C(=O)N3CCC(N4CCCC4)CC3)cc2)nc1-c1cc2ccccc2s1 — remaining binding (binding, competition with immobilised ligand; 1 µM): 33%
CN(CCCC(F)(F)F)c1nccc(-c2cnn3ncccc23)n1 — remaining binding (binding; 1 µM): 100%
CO[C@@H](C)c1c(Nc2ccc([C@H](N(C)C(=O)C3CCS(=O)(=O)CC3)C(F)(F)F)cc2)cnc2cc(Cl)nn12 — remaining binding (cell-free assay, competition with immobilised ligand; 1 µM): 87%
c1cncc(-c2cccc(Nc3nccc(NC4CCCCC4)n3)c2)c1 — remaining binding (binding, competition with immobilised ligand; 10 µM): 62%
CS(=O)(=O)N1CCCC(NC(=O)[C@H](CCC2CCCCC2)NC(=O)c2ccc(CNC(=O)c3cnc4ccccn34)cc2)C1 (stereo partly shown) — remaining binding (cell-free assay, competition with immobilised ligand; 0.1 µM): 100%
CCN1CCN(Cc2ccc(C(=O)Nc3ccc(C)c(Oc4ccc5c(c4)CC(=O)N5)c3)cc2C(F)(F)F)CC1 — remaining binding (binding, competition with immobilised ligand; 1 µM): 100%
O=C(NCCCN1CCOCC1)c1ccc(Nc2ncc(Cl)c(-c3ccc(Cl)s3)n2)cc1 — remaining binding (binding, competition with immobilised ligand; 1 µM): 1.2%
COc1cnc(Nc2cccc(S(N)(=O)=O)c2)nc1N1CCN(c2ccccc2)CC1 — remaining binding (binding, competition with immobilised ligand; 1 µM): 100%
O=C(c1ccc(Nc2ncc(Cl)c(-c3ccc(Cl)s3)n2)cc1)N1CCC(N2CCCC2)CC1 — remaining binding (binding, competition with immobilised ligand; 1 µM): 3.8%
Cc1cnn2ncc(-c3ccnc(N(C)C)n3)c2c1 — remaining binding (binding; 1 µM): 83%
C[C@H](c1ccc(F)cc1)N(Cc1cccc(C(=O)O)c1)C(=O)c1cnc2ccccc2c1 — remaining binding (cell-free assay, competition with immobilised ligand; 1 µM): 93%
N[C@H]1CCN(c2nccc(-c3cnn4ncccc34)n2)C1 — remaining binding (binding; 1 µM): 93%
O=C(NCC1CCOCC1)c1n[nH]cc1NC(=O)c1c(F)cccc1F — remaining binding (binding, competition with immobilised ligand; 1 µM): 79%
c1cnn2ncc(-c3ccnc(N4CCC45COC5)n3)c2c1 — remaining binding (binding; 1 µM): 71%
FC(F)(F)Oc1cccc(-c2cnc3ccc(-c4ccncc4)nn23)c1 — remaining binding (cell-free assay, competition with immobilised ligand; 5 µM): 48%
C[C@H](NC(=O)c1cnc2n1[C@](C)(Cc1ccc(C#N)cc1)C(=O)N2c1cc(Cl)c(F)c(Cl)c1)C(=O)NC1(c2ccccn2)CC1 — remaining binding (cell-free assay, competition with immobilised ligand; 1 µM): 100%
CN(C)c1nccc(-c2cnn3ncccc23)n1 — remaining binding (binding; 1 µM): 51%
COc1ccc2cc(OCC3(C(=O)O)CN(C(=O)c4ccc(F)cc4)C3)ccc2c1 — remaining binding (cell-free assay, competition with immobilised ligand; 1 µM): 74%
C[C@@H]1CCN(c2nccc(-c3cnn4ncccc34)n2)C1 — remaining binding (binding; 1 µM): 49%
CC1=C(C#N)C(c2ccc3c(c2)c(NC(=O)c2ccccc2C)nn3C)C(C#N)=C(C)N1 — remaining binding (cell-free assay, competition with immobilised ligand; 1 µM): 89%
F[C@@H]1CCN(c2nccc(-c3cnn4ncccc34)n2)C1 — remaining binding (binding; 1 µM): 66%
